The values that follow come from ChEMBL document CHEMBL4321823, “Benzyl Phenylsemicarbazides: A Chemistry-Driven Approach Leading to G Protein-Biased Dopamine D4 Receptor Agonists with High Subtype Selectivity” (J Med Chem, 2019).

pEC50, pIC50, pKi: −log10 of the molar value.

In test [1] the target is T1, D(2) dopamine receptor (Homo sapiens, UniProt P14416). The test is described as follows: Displacement of [3H] Spiperone from human D2L receptor expressed in CHO cells by competitive radioligand binding assay. The format is cell-based.
Test [2] has as its target T1, D(2) dopamine receptor. The test is described as follows: Displacement of [3H] Spiperone from human D2S receptor expressed in CHO cells by competitive radioligand binding assay. The format is cell-based. In general terms: In a radioligand displacement assay an active substance lowers the binding of a labelled ligand.
The target in another test is D(3) dopamine receptor (Homo sapiens, UniProt P35462). The test is described as follows: Displacement of [3H] Spiperone from human D3 receptor expressed in CHO cells by competitive radioligand binding assay. The format is cell-based.
The target in test [3] is T2, D(4) dopamine receptor (Homo sapiens, UniProt P21917).
T2 sequence (P21917 whole entry): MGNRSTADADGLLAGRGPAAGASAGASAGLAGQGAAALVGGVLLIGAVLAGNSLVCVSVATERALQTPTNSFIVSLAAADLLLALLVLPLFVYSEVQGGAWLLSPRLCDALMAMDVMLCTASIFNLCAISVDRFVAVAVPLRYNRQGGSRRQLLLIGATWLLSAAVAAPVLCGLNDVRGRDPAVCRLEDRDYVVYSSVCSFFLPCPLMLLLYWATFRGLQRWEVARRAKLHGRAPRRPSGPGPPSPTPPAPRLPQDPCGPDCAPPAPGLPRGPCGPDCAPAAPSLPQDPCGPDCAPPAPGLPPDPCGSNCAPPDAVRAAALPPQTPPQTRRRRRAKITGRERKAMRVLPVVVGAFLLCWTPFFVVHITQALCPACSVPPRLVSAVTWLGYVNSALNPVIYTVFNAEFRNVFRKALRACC
Put plainly: Displacement of [3H] Spiperone from human D4.4 receptor expressed in CHO cells by competitive radioligand binding assay. The format is cell-based.

Test [4] is filed under the species Homo sapiens. The test is described as follows: Selectivity index, ratio of Ki for displacement of [3H] Spiperone from human D2L receptor expressed in CHO cells to Ki for displacement of [3H] Spiperone from human D4.4 receptor expressed in CHO cells. The format is cell-based. A digest of the protocol: (§1)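 Competition binding against [3H]spiperone on membranes of CHO cells stably expressing cloned human D2L, D2S, D3 or D4.4 receptors. Ki from monophasic curve fits; mean ± SEM of three to seven experiments, each in triplicate. Selectivity calculated as Ki(D2L, D2S or D3) divided by Ki(D4.4).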

For test [5], the species on record is Homo sapiens. Put plainly: Selectivity index, ratio of Ki for displacement of [3H] Spiperone from human D2S receptor expressed in CHO cells to Ki for displacement of [3H] Spiperone from human D4.4 receptor expressed in CHO cells. The format is cell-based. A digest of the protocol: as §1
Test [6] is filed under the species Homo sapiens. The test is described as follows: Selectivity index, ratio of Ki for displacement of [3H] Spiperone from human D3 receptor expressed in CHO cells to Ki for displacement of [3H] Spiperone from human D4.4 receptor expressed in CHO cells. The format is cell-based. The gist of the method:
as §1

Test [7] has as its target T2, D(4) dopamine receptor. The test is described as follows: Agonist activity at human D4 receptor expressed in HEK293T cells co-expressing G-alphaqi assessed as accumulation of inositol monophosphate using d2-labelled IP1 conjugate incubated for 90 mins by HTRF assay. The format is functional, cell-based. On the technique in general: In TR-FRET formats the signal depends on donor and acceptor labels being close together.

In test [8] the target is T2, D(4) dopamine receptor. The format is cell-based, HEK293.
The target of test [9] is T2, D(4) dopamine receptor. The test is described as follows: Antagonist activity at […] D4 receptor (unknown origin) expressed in HEK293 cells co-expressing beta-arrestin2 assessed as inhibition of quinpirole-induced beta-arrestin2 recruitment preincubated for 30 mins followed by quinpirole addition and further incubated for 6 hrs by Path-Hunter assay. The format is cell-based.

Sequence of D(3) dopamine receptor (P35462 whole entry): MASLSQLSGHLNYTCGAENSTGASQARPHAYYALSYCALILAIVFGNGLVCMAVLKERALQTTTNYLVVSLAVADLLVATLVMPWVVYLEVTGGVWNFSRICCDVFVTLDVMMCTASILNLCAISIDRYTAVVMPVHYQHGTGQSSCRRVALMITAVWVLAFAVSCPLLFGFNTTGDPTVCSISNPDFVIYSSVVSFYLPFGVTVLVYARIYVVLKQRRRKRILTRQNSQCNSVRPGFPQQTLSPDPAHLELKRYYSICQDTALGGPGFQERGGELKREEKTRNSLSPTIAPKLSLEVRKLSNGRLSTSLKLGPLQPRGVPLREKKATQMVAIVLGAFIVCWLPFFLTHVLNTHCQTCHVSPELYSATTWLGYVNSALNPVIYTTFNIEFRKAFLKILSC
T1 sequence (P14416 whole entry): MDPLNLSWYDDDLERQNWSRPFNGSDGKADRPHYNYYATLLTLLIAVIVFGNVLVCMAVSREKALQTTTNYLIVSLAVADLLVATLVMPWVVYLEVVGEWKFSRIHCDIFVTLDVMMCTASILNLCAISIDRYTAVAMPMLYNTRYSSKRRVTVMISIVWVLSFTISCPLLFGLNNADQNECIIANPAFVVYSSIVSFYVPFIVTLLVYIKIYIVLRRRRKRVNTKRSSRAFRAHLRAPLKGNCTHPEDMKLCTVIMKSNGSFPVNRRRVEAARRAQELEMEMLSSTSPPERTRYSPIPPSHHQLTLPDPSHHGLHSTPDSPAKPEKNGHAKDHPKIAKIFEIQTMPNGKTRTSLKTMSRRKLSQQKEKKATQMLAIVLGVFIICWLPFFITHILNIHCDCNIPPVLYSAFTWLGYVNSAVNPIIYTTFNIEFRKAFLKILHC

One may read the pKi as the negative decadic logarithm of the Ki, by convention in mol/L. By pEC50 is commonly meant the EC50 on a negative log10 scale, so that one unit is a factor of ten. Usually pIC50 stands for the negative decadic logarithm of the IC50, by convention in mol/L. Turning to `COc1ccccc1N1CCN(CCCNC(=O)NN(Cc2ccccc2)c2ccc(F)cc2)CC1`, the negative logarithm of the Ki (pKi) was 8.18 on D(2) dopamine receptor [1], 8.37 at D(2) dopamine receptor [2], 7.60 at D(3) dopamine receptor and 9.26 on D(4) dopamine receptor [3]. The Ratio Ki in the test filed under Homo sapiens [4] came out at 12; in the test listed under Homo sapiens [5] it was 7.8; in the test filed under Homo sapiens [6], 45. In addition, the pEC50 was 8.74 at D(4) dopamine receptor [7] and 6.47 at D(4) dopamine receptor [8]. Further, at D(4) dopamine receptor [9], the negative-log IC50 (pIC50) was 7.31.
As for `O=C(NCCN1CCN(c2ccc(I)cc2)CC1)NN(Cc1ccccc1)c1ccccc1`, the negative logarithm of the Ki (pKi) at D(2) dopamine receptor [1] was 6.31; on D(2) dopamine receptor [2] it was 6.29; on D(3) dopamine receptor, 5.74; on D(4) dopamine receptor [3] it was 7.36. In addition, the Ratio Ki in the test filed under Homo sapiens [4] turned out to be 11; in the test listed under Homo sapiens [5], 12; in the test filed under Homo sapiens [6], 38.
Turning to `COc1ccccc1N1CCN(CCCNC(=O)NN(Cc2ccc(F)cc2)c2ccc(F)cc2)CC1`, the pKi was 7.11 on D(2) dopamine receptor [1], 7.52 on D(2) dopamine receptor [2], 7.07 at D(3) dopamine receptor and 8.34 at D(4) dopamine receptor [3]. The Ratio Ki in the test listed under Homo sapiens [4] was determined as 17; in the test filed under Homo sapiens [5] it was 6.5; in the test filed under Homo sapiens [6], 18.
Regarding `COc1ccccc1N1CCN(CCNC(=O)/N=N/c2ccc(F)cc2)CC1`, the pKi at D(2) dopamine receptor [1] was 6.57; on D(2) dopamine receptor [2] it was 6.85; at D(3) dopamine receptor it was 6.92; on D(4) dopamine receptor [3] it was 7.44. The Ratio Ki in the test listed under Homo sapiens [4] worked out at 7.5; in the test listed under Homo sapiens [5], 3.9; in the test listed under Homo sapiens [6], 3.3.
In the case of `COc1ccccc1N1CCN(CCCNC(=O)NN(Cc2ccccc2)c2ccc(Br)cc2)CC1`, the negative-log Ki (pKi) at D(2) dopamine receptor [1] is 7.26; on D(2) dopamine receptor [2] it was 7.47; on D(3) dopamine receptor, 6.89; at D(4) dopamine receptor [3], 8.47. Also, the results for the Ratio Ki in the test filed under Homo sapiens [4], in the test listed under Homo sapiens [5] and in the test filed under Homo sapiens [6] were 16, 10 and 38, respectively.
As to `COc1ccccc1N1CCN(CCCNC(=O)NN(Cc2ccc(C#N)cc2)c2ccc(F)cc2)CC1`, the pKi on D(2) dopamine receptor [1] is 6.68; at D(2) dopamine receptor [2] it was 6.92; on D(3) dopamine receptor, 6.19; at D(4) dopamine receptor [3] it was 7.82. Further, the Ratio Ki in the test filed under Homo sapiens [4] was 14; in the test filed under Homo sapiens [5], 8; in the test listed under Homo sapiens [6], 43.
Take `COc1ccc(N(Cc2cccc(F)c2)NC(=O)NCCCN2CCN(c3ccccc3OC)CC2)cc1`: the pKi on D(2) dopamine receptor [1] was 7.23; on D(2) dopamine receptor [2] it was 7.46; at D(3) dopamine receptor it was 7.07; at D(4) dopamine receptor [3], 8.21. The Ratio Ki in the test listed under Homo sapiens [4] was found to be 10; in the test filed under Homo sapiens [5], 5.6; in the test listed under Homo sapiens [6], 14.
Turning to `COc1ccccc1N1CCN(CCCNC(=O)NN(Cc2ccccc2F)c2ccc(Cl)cc2)CC1`, the pKi on D(2) dopamine receptor [1] is 7.39; on D(2) dopamine receptor [2], 7.59; on D(3) dopamine receptor it was 7.02; at D(4) dopamine receptor [3], 8.59. For the same molecule, the Ratio Ki in the test listed under Homo sapiens [4] was found to be 16; in the test listed under Homo sapiens [5] it was 10; in the test listed under Homo sapiens [6] it was 36.
`COc1ccccc1N1CCN(CCCNC(=O)NN(Cc2ccc(C#N)cc2)c2ccc(Cl)cc2Cl)CC1`: the negative-log Ki (pKi) at D(2) dopamine receptor [1] is 6.82; at D(2) dopamine receptor [2], 7.03; at D(3) dopamine receptor it was 6.55; at D(4) dopamine receptor [3], 7.92. In addition, the results for the Ratio Ki in the test filed under Homo sapiens [4], in the test filed under Homo sapiens [5] and in the test listed under Homo sapiens [6] were 13, 7.8 and 23, respectively.
Consider `COc1ccc(N(Cc2ccccc2F)NC(=O)NCCCN2CCN(c3ccccc3OC)CC2)cc1`, for which the negative-log Ki (pKi) on D(2) dopamine receptor [1] was 7.38; at D(2) dopamine receptor [2], 7.72; on D(3) dopamine receptor, 7.12; at D(4) dopamine receptor [3] it was 8.59. The Ratio Ki worked out at 16 in the test filed under Homo sapiens [4], 7.3 in the test filed under Homo sapiens [5] and 29 in the test listed under Homo sapiens [6].
